ChEMBL document CHEMBL1759940, “Synthesis and anticonvulsant activity of 8-alkoxy-5,6-dihydro-4H-[1,2,4]triazolo[4,3-a][1]benzazepin-1-one derivatives” (Eur J Med Chem, 2011)
Activity calls are given as the source filed them. The calls are words filed in the database; no cut-off is given here.

Tests used:
Mus musculus [1] = experiment: Anticonvulsant activity in Swiss mouse assessed as protection against subcutaneous pentylenetetrazol-induced seizures at 100 mg/kg, ip after 30 mins; assay type: functional, organism-based; set-up: dose 100 mg/kg
Summary of the method: (§1)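 Swiss mice (18-22 g) were dosed i.p. in DMSO at 30, 100 or 300 mg/kg. Pentylenetetrazol (85 mg/kg) was then injected s.c. Protection meant no clonic spasms lasting at least 5 s over a 30 min period after test compound administration.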

[2] = Neurotoxicity against Swiss mouse after 4 hrs by rotarod ataxia test; assay type: toxicity, organism-based; conditions: in vivo
Summary of the method: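 Neurologic deficit was scored in Swiss mice (18-22 g) by rotarod ataxia test after i.p. dosing in DMSO (phase I: 30, 100, 300 mg/kg, assessed at 30 min and 4 h). For TD50, groups of 10 mice received a range of doses giving at least three points within 10-90% minimal neurotoxicity, calculated by trimmed Spearman-Karber with 95% confidence intervals.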

Mus musculus [3] = experiment: Anticonvulsant activity in ip dosed Swiss mouse assessed as protection against maximal electroshock-induced seizures administered 30 mins before electroshock challenge measured after 30 mins; assay type: functional
Summary of the method: (§2)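 Phase II quantification in Swiss mice (18-22 g), with compounds dissolved in DMSO and given i.p. Groups of 10 mice received a range of doses until at least three points fell within 10-90% protection against MES-induced seizures. ED50 and 95% confidence intervals were derived by the trimmed Spearman-Karber method.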

Mus musculus [4] = species on record: Mus musculus; experiment: Protective index, ratio of TD50 for Swiss mouse to ED50 for Swiss mouse by maximal electroshock-induced seizures test; assay type: functional
Mus musculus [5] = experiment: Protective index, ratio of TD50 for Swiss mouse to ED50 for Swiss mouse by subcutaneous pentylenetetrazol-induced seizure test; assay type: functional
Mus musculus [6] = experiment: Anticonvulsant activity in ip dosed Swiss mouse assessed as protection against maximal electroshock-induced seizures after 30 mins; assay type: functional; conditions: 0.5 h; summary of the method: as §2
Mus musculus [7] = experiment: Anticonvulsant activity in Swiss mouse assessed as protection against maximal electroshock-induced seizures at 100 mg/kg, ip administered 30 mins before electroshock challenge measured after 30 mins; assay type: functional, organism-based; set-up: dose 100 mg/kg
Summary of the method: (§3)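 Swiss mice (18-22 g) given the test compound i.p. in DMSO at 30, 100 or 300 mg/kg for phase I screening. Maximal electroshock was applied 30 min after dosing, and protection against the MES-induced seizure was scored.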

Mus musculus [8] = experiment: Anticonvulsant activity in Swiss mouse assessed as protection against maximal electroshock-induced seizures at 30 mg/kg, ip administered 30 mins before electroshock challenge measured after 30 mins; assay type: functional, organism-based; set-up: dose 30 mg/kg; summary of the method: as §3
Mus musculus [9] = experiment: Anticonvulsant activity in Swiss mouse assessed as protection against subcutaneous pentylenetetrazol-induced seizures at 30 mg/kg, ip after 30 mins; assay type: functional, organism-based; set-up: dose 30 mg/kg; summary of the method: as §1
Mus musculus [10] = experiment: Anticonvulsant activity in Swiss mouse assessed as protection against maximal induced seizures at 300 mg/kg, ip administered 30 mins before electroshock challenge measured after 30 mins; assay type: functional, organism-based; set-up: dose 300 mg/kg; summary of the method: as §3
Mus musculus [11] = experiment: Anticonvulsant activity in Swiss mouse assessed as protection against subcutaneous pentylenetetrazol-induced seizures at 300 mg/kg, ip after 30 mins; assay type: functional, organism-based; set-up: dose 300 mg/kg; summary of the method: as §1

## CCCCCCCCOc1ccc2c(c1)CCCc1n[nH]c(=O)n1-2
Mus musculus [1]
  Activity: Active
[2]
  TD50 at 4 h: > 1120 mg/kg
Mus musculus [3]
  ED50: 20.7 mg/kg
Mus musculus [4]
  PI: >54
Mus musculus [5]
  PI: >22.2
Mus musculus [6]
  ED50: 20.7 mg/kg

## CCCCOc1ccc2c(c1)CCCc1n[nH]c(=O)n1-2
Mus musculus [1]
  Activity: Active
[2]
  TD50 at 4 h: > 1120 mg/kg
Mus musculus [3]
  ED50: 37.3 mg/kg
Mus musculus [4]
  PI: >29.9
Mus musculus [7]
  Activity: Active
Mus musculus [5]
  PI: >17
Mus musculus [6]
  ED50: 37.3 mg/kg

## CCCCCOc1ccc2c(c1)CCCc1n[nH]c(=O)n1-2
Mus musculus [1]
  Activity: Active
[2]
  TD50 at 4 h: > 1120 mg/kg
Mus musculus [3]
  ED50: 24.6 mg/kg
Mus musculus [4]
  PI: >45.4
Mus musculus [8]
  Activity: Active
Mus musculus [5]
  PI: >29.4
Mus musculus [6]
  ED50: 24.6 mg/kg

## Cc1ccc(COc2ccc3c(c2)CCCc2n[nH]c(=O)n2-3)cc1
Mus musculus [1]
  Activity: inactive
[2]
  TD50 at 4 h: > 931 mg/kg
Mus musculus [3]
  ED50: 50 mg/kg
Mus musculus [4]
  PI: >18.6
Mus musculus [9]
  Activity: inactive

## CCCOc1ccc2c(c1)CCCc1n[nH]c(=O)n1-2
[2]
  TD50 at 4 h: > 931 mg/kg
Mus musculus [3]
  ED50: 75.5 mg/kg
Mus musculus [4]
  PI: >12.3
Mus musculus [9]
  Activity: inactive

## O=c1[nH]nc2n1-c1ccc(OCc3ccccc3)cc1CCC2
[2]
  TD50 at 4 h: > 931 mg/kg
Mus musculus [3]
  ED50: 30.5 mg/kg
Mus musculus [4]
  PI: >30.5
Mus musculus [7]
  Activity: Active

## COc1ccc2c(c1)CCCc1n[nH]c(=O)n1-2
Mus musculus [1]
  Activity: inactive
Mus musculus [10]
  Activity: Active
Mus musculus [11]
  Activity: inactive
Mus musculus [9]
  Activity: inactive

## O=c1[nH]nc2n1-c1ccc(OCc3ccccc3F)cc1CCC2
[2]
  TD50 at 4 h: > 931 mg/kg
Mus musculus [3]
  ED50: 18.4 mg/kg
Mus musculus [4]
  PI: >50.6
Mus musculus [8]
  Activity: Active
Mus musculus [11]
  Activity: inactive
Mus musculus [9]
  Activity: inactive

## NC(=O)N1c2ccccc2C=Cc2ccccc21 [CARBAMAZEPINE]
[2]
  TD50 at 4 h: 74.4 mg/kg
Mus musculus [3]
  ED50: 9.2 mg/kg
Mus musculus [5]
  PI: <0.74
Mus musculus [6]
  ED50: 9.2 mg/kg

## O=c1[nH]nc2n1-c1ccc(OCc3ccc(F)cc3)cc1CCC2
[2]
  TD50 at 4 h: > 931 mg/kg
Mus musculus [3]
  ED50: 22.8 mg/kg
Mus musculus [4]
  PI: >40.8
Mus musculus [9]
  Activity: inactive

## O=c1[nH]nc2n1-c1ccc(OCc3cccc(Cl)c3)cc1CCC2
[2]
  TD50 at 4 h: > 931 mg/kg
Mus musculus [3]
  ED50: 26.4 mg/kg
Mus musculus [4]
  PI: >35.3

## CCCCCCOc1ccc2c(c1)CCCc1n[nH]c(=O)n1-2
Mus musculus [1]
  Activity: Active
[2]
  TD50 at 4 h: > 1120 mg/kg
Mus musculus [3]
  ED50: 17.9 mg/kg
Mus musculus [4]
  PI: >62.4
Mus musculus [8]
  Activity: Active
Mus musculus [5]
  PI: >24
Mus musculus [6]
  ED50: 17.9 mg/kg

## O=c1[nH]nc2n1-c1ccc(OCc3ccc(Cl)cc3)cc1CCC2
[2]
  TD50 at 4 h: > 931 mg/kg
Mus musculus [3]
  ED50: 40.1 mg/kg
Mus musculus [4]
  PI: >23.2
Mus musculus [7]
  Activity: Active
Mus musculus [11]
  Activity: inactive

## CCCCCCCOc1ccc2c(c1)CCCc1n[nH]c(=O)n1-2
Mus musculus [1]
  Activity: Active
[2]
  TD50 at 4 h: > 1120 mg/kg
Mus musculus [3]
  ED50: 17.6 mg/kg
Mus musculus [4]
  PI: >63.4
Mus musculus [8]
  Activity: Active
Mus musculus [5]
  PI: >25.9
Mus musculus [6]
  ED50: 17.6 mg/kg

## O=c1[nH]nc2n1-c1ccc(OCc3ccc(Br)cc3)cc1CCC2
[2]
  TD50 at 4 h: > 931 mg/kg
Mus musculus [3]
  ED50: 55.8 mg/kg
Mus musculus [4]
  PI: >16.7
Mus musculus [7]
  Activity: Active

## O=c1[nH]nc2n1-c1ccc(OCc3ccccc3Cl)cc1CCC2
Mus musculus [1]
  Activity: inactive
[2]
  TD50 at 4 h: > 931 mg/kg
Mus musculus [3]
  ED50: 32.9 mg/kg
Mus musculus [4]
  PI: >28.3
Mus musculus [7]
  Activity: Active

## O=c1[nH]nc2n1-c1ccc(OCc3cccc(F)c3)cc1CCC2
Mus musculus [1]
  Activity: inactive
[2]
  TD50 at 4 h: > 931 mg/kg
Mus musculus [3]
  ED50: 17.6 mg/kg
Mus musculus [4]
  PI: >52.9
Mus musculus [8]
  Activity: Active
Mus musculus [9]
  Activity: inactive
